Here are results for 37 variants from the RNAGym collection of RNA variant scans (doi:10.1126/science.aae0568).

B1: tRNA (parent)
chain: GUUCCGUUGGCGUAAUGGUAACGCGUCUCCCUCCUAAGGAGAAGACUGCGGGUUCGAGUCCCGUACGGAACG

Variants at the floor of the assay were thinned out.

The variants in this data set derive from B1. In words: yeast fitness relative to wild type (ratio to wild type); higher = fitter; tRNA-Arg(CCU), competitive growth, 37 C, YPD. In a few lines: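 Amplicons of the tRNA-Arg(CCU) gene were sequenced, 100-nucleotide paired-end, from the start population and from each end population of a pooled yeast competition. The competition, in six parallel replicates, lasted 24 hours in YPD at 37°C. Fitness relative to wild type was calculated from changes in genotype frequencies. Genotypes had to have ≥ 100 starting reads, and estimates < 0.5 were set to 0.5.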
For the variant GUUCUGUUGGCGUAAUGGUAACGAGUCUCCCUCCUAAGGAGAAGACUGCGGGUUAGAGUCCCGUGCGGAACG [C5U C24A C55A A65G], the yeast fitness is at most 0.5. Take GUCCCGUUGGCGUAAUGGUAACGCGUCUCCCUCCUAAGGAGAAGACUGCGGGUUCGAGUCCAGUACGGAACG [U3C C62A]: the yeast fitness amounted to 0.865. For GUUCCGUUGGCGUAAUCGUAACGCGUCACAAUCCUAAGGAGAAGACUGCGGGUUCGAGUCCCGUACGGAACG [G17C U28A C30A C31A], the yeast fitness stood at 0.623. As for GUUCCGUUGGCGUAAUGGUAACCGGUCUCCCUCUUAAGAAGAAGCCUGCGGGUUCGAGUCCCGUACGGAACG [G23C C24G C34U G39A A45C], the yeast fitness was at most 0.5.

On to GUUCCGUUGGCGUAAUGGUAACGCAUCUCCUUCCUAAGGAUAAGACUGCGGGUUCGAGUCCCGUACGGAACG [G25A C31U G41U], for which the yeast fitness worked out at 0.739.

For the variant GUUCCGUUGGCGCAAUGGUAACGCCUCUCCGUCCUAAGGAGAAGACUGCGGGUUCGAGUCCCGUACGGAACG [U13C G25C C31G], the yeast fitness amounted to 0.877. For the variant GUUCCGUUGGCGUAAUGGUACCGCGUCUCCCUCCUAAGGUGAAGACUGCGGGUUCGAGUCCCGUACGGAACG [A21C A40U], the yeast fitness was 0.807. With GUUCCGUUGGCGUAAUGGUAACGCGUUUCCCUCCUAAGGAAAAGACUGCGGGUUCGAGUACCGUACGGAACG [C27U G41A C60A] the figure was 0.878. Then GUUCCGUUGGCGUAAUGGUAACGCGUGUCCCUCCUGAGGAGAAGACUGCGGGUUCGAGUCCCGUGCGGAACG [C27G A36G A65G], with at most 0.5; and GUUCCGUUGCCGUAAUGGUAACGCGUCGCCCUCCUAAGAAGAAGACUGAGGGUUCGAGUCCCGUACGGAACG [G10C U28G G39A C49A], with at most 0.5.

GUUCCGUUGGCGUACUAGUAACGCGUCUCCCUCCUAACGAGAAGACUGCGGGUUCGAGUCCCGUACGGAACG [A15C G17A G38C]: the yeast fitness is at most 0.5. Then GUUCCGUUGGCGUAAUGGUACCGCGUUUCCCUCCUAAGGAGAAGCCUGUGGGUUCGAGUCCCGUACGGAACG [A21C C27U A45C C49U], with at most 0.5. Then GUUCCGUUGGCGUAUUGGUAGCGCGUCUUCCUCCUAAGGAGAACACUGCGGGUUACAGUCCCGUACGGAACG [A15U A21G C29U G44C C55A G56C], with at most 0.5; and GUUCCGUUGGGGUAAUGGUAACGCGUCUCCCUCCUAAGGAGAAGACUGCGGGUUCCAGUCCCGUACGGAACG [C11G G56C], with 0.627. Take GUUCCGUUCGCGUAAUAGUAACGCGUUUCCCUCCUAAGGAGAAGACUGCGGGUACGAGUCCCGUACGGAACG [G9C G17A C27U U54A]: the yeast fitness was at most 0.5. For GUUCCGUUGGCGUAAUCGUAACGCGUGUACCUCCUAAGGAGAAGACUGCGGGUUCGAGUCCCGUACGGAACG [G17C C27G C29A], the yeast fitness was at most 0.5. Turning to GUUCCGUUGGUGUAAUGGUAACGCGUCUCUCUCCUAAGGAGAAGACUCCGGGUUCGAGUCCCGUACGCAACG [C11U C30U G48C G68C], the yeast fitness was at most 0.5. Regarding GUUGCCUUGGCGUAAUGGUAACGCGUCUCCCUCGUAAGGAGGAGAGUGCGGGUUCGAGUCCCGUACGGAACG [C4G G6C C34G A42G C46G], the yeast fitness was at most 0.5. With GUUCCGUUGGCGUAAUGGUAACGCGUCUCCAUCCUAGGGAGAAGACUGCGGGUUCGAGUCCCGUACGGAACG [C31A A37G], the yeast fitness was 0.672.

Take GUUCCGUUGGCGUAAUCGUAACGCGUCUCCCUCCUAAGGAGAAGACUGCGGGUUCGAGUCUUGUAAGGAACG [G17C C61U C62U C66A]: the yeast fitness was determined as 0.593. As to GUUCCGUUGGCAUAAUGGUAACGCGUCUCCCUCAUAAGGAGAAGACUGCGUGUUCGAAUCCCUUACGGAACG [G12A C34A G51U G58A G63U], the yeast fitness is at most 0.5.

On to GUUCCGUGGGCGUAAUGGUAACGCGUCUCCCUCCUAAGGAGAAGGCUGCGGGUUCGAGUCCCGUACGGAACG [U8G A45G], for which the yeast fitness was found to be 0.632.

GUUCUGUUGGCGUAAUGGUUACGCGUCUCGCUCCUAAGGAGAAGACUGCGGGUUCGAGUCCCGUAUGGAACG [C5U A20U C30G C66U]: the yeast fitness was at most 0.5. Take GUUCCGUUGGCGUAAUAGUAACGCGUCUCCCUCCUAAGGAGAAGACUGCGGGUUCGAGUCCCGUACGAAACG [G17A G68A]: the yeast fitness was found to be 0.81. With GUUCCGUUGGCGUAAUGGUAAUGGGUCUCCCUCCUAAGGAGAAGACUGGGGGUUCAAGUCCCGUACGGAACG [C22U C24G C49G G56A] the figure was at most 0.5. Regarding GUUCCGUUGGCGUAAUGGUAACGCGUCUCUCUCCUAAGGAAAAGACUGCGGGUUCGAGUCCCGUACGGCACG [C30U G41A A69C], the yeast fitness was at most 0.5. As to GUUCUGUUGGCGUAAUGGUAACGCGUCUUCCUCCUAAGGAGAAGACUGCCGGUUCGAGACCCGUACGGAACG [C5U C29U G50C U59A], the yeast fitness was at most 0.5. With GUUCCAUUGGCGUAAUGGUAACGCGUCUCCCUCCUAAGGAGAAGACUGCAGGUUCGAAUCCCGUACGGAACG [G6A G50A G58A] the figure was 0.698. With GUUCCGUUGGCGUAAUGGUAACGCGUAUCGCUCCUAAGGACAAGACUGCGGGUUCGAGUCGUGUAUGGUACG [C27A C30G G41C C61G C62U C66U A69U] the figure was at most 0.5.

Consider GUUCCGUUGGCGUAAUGGUAACGGGUCUCUCUCAUAAGGAGAAGACUGCGAGUUCGAGUCCCGUACGGAACG [C24G C30U C34A G51A], for which the yeast fitness was 0.542. With GUUCCGUUGGCGUAAAGGUAACGCGUCUCCCUCCUAAGGAGAAGACUGCGGGUUCGAGUCCCGUACGGACCG [U16A A70C] the figure was 0.897; with GUUCCGUUGGCGUAAUGGUAACGCGUCUCCCUCCUAAGGAGAAGCCUGCGGGUUGGAGUCCCGUACGGAACG [A45C C55G], 0.528; with GUUCCGUUGGCCUAAUGGUCACGCGUCUCCCUCCUAAGGAGAAGACAGCGGGUUCGAGUCCCGUACGGAGCG [G12C A20C U47A A70G], 0.755.

Consider GUUCCGUUGGCGUAAUGGUAAUGCGUCUCCCUCCUAGGGAGAAGUCUGCGGAUCCGAGUCCCGUACGGAACG [C22U A37G A45U G52A U54C], for which the yeast fitness was at most 0.5. With GUUCCGUUGGCGUAAUGGUAACGCGUCUCCCUCCUAAGGAGAAGACUGCGGGUUCGAGUCCCGUACAGAGCG [G67A A70G], the yeast fitness is 0.917. Then GUUACGUUGCCGUAAUGGUAACGCGACUCCCUCCUAAGGAGAAGACUGCGGGUUCGAGUCCCGAACGGAACG [C4A G10C U26A U64A], with at most 0.5; and GUUCCGUUGGCGUAAUGGUAACGCGUCUGCCUCCUAAGGAGAAGACGGCGGGUUCGGGUCCCGUACGGUACG [C29G U47G A57G A69U], with at most 0.5.
